Experimental data taken from article PMC3349182 (British Journal of Cancer, 2012).

How the values were obtained:
[1] = Food-effect investigation; format: in vivo, human
Summary of the method: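 At the MTD, patients were randomised to take the cycle 1 day 15 dose fed (after a high-fat meal) or fasted (overnight fast ⩾10 h). The day 22 dose was taken in the reverse state, with no food for 4 h after either dose. Plasma levels were measured by LC-MS/MS. The 90% CIs for log-transformed fed/fasted Cmax and AUC0-24 were derived by ANOVA; 80–125% was taken as no food effect.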

[2] = tested on: patients with advanced radioiodine-refractory differentiated thyroid cancer; conditions: preliminary results, phase II; ref Sherman et al, 2011; cited from earlier work
[3] = tested on: patients with advanced, refractory solid tumours; assay: Anti-tumour efficacy by Response Evaluation Criteria in Solid Tumours; format: in vivo, human
Summary of the method: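 Patients took oral drug once daily on an empty stomach after an overnight fast, with only clear fluids within 2 h of dosing. Dosing was continuous in 28-day cycles until progressive disease or unacceptable toxicity. Tumour response was assessed by RECIST measurements, with CT imaging.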

[4] = tested on: patients with advanced, refractory solid tumours; assay: Phase I dose escalation: toxicity; format: in vivo, human
Summary of the method: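 Oral dosing was once daily in 28-day cycles, escalating by an accelerated design from 0.2 mg/day. Toxicity was graded by NCI CTC v3.0. During cycle 1, patients had weekly examination, blood pressure, full blood count, biochemistry and urinalysis, plus ECGs on days 1 and 8. DLT covered drug-related toxicity in cycle 1: grade ⩾3 toxicity, repeated grade 2 toxicity needing dose reduction, or <75% of planned dose given. The MTD was the highest dose with ≤1/6 patients having a DLT, and 12 more patients were treated at the MTD.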

[5] = 25 mg, eleven patients, high-fat meal vs overnight fast
[6] = 0.2–6.4 mg per day, 21 patients
[7] = treatment-related, 25 mg (n=24)
[8] = treatment-related, 0.2–6.4 mg (n=21)

For `COc1cc2nccc(Oc3ccc(NC(=O)NC4CC4)c(Cl)c3)c2cc1C(N)=O` [E7080], the “AUC ratio fed/fasted (90% CI)” value [1, 5] was 1.00 (90% CI 0.83–1.20), the “Cmax ratio fed/fasted (90% CI)” value [1, 5] was 0.98 (90% CI 0.73–1.31) and the “tmax (median)” value ([1]; fasted group) was 2.0 h. The “tmax (median)” value ([1]; fed group) was 5.0 h, the Objective response rate [2] was 59% and the “Best response: Not evaluated, %” value ([3]; 25 mg per day, 24 patients) was 0 (0) %. The “Best response: Partial response, %” value ([3]; 25 mg per day, 24 patients) was 13%, the “Best response: Progressive disease, %” value ([3]; 25 mg per day, 24 patients) was 8% and the “Best response: Stable disease, %” value ([3]; 25 mg per day, 24 patients) was 67%. For the same compound, the “Best response: Not evaluated, %” value ([3]; 32 mg per day, 7 patients) was 0 (0) %, the “Best response: Partial response, %” value ([3]; 32 mg per day, 7 patients) was 29% and the “Best response: Progressive disease, %” value ([3]; 32 mg per day, 7 patients) was 0 (0) %. For the same compound, the “Best response: Stable disease, %” value ([3]; 32 mg per day, 7 patients) was 43%, the “Best response: Not evaluated, %” value [3, 6] was 5% and the “Best response: Partial response, %” value [3, 6] was 0 (0) %. For the same compound, the “Best response: Progressive disease, %” value [3, 6] was 24%, the “Best response: Stable disease, %” value [3, 6] was 19% and the “Best response: Not evaluated, %” value ([3]; 12–20 mg per day, 30 patients) was 3%. The “Best response: Partial response, %” value ([3]; 12–20 mg per day, 30 patients) was 7%, the “Best response: Progressive disease, %” value ([3]; 12–20 mg per day, 30 patients) was 23% and the “Best response: Stable disease, %” value ([3]; 12–20 mg per day, 30 patients) was 50%. The “Best response: Not evaluated, %” value ([3]; Total, 82 patients) was 2 (2) %, the “Best response: Partial response, %” value ([3]; Total, 82 patients) was 9% and the “Best response: Progressive disease, %” value ([3]; Total, 82 patients) was 17%. For the same compound, the “Best response: Stable disease, %” value ([3]; Total, 82 patients) was 46%, the “Clinical benefit (PR rate plus SD rate), % of patients” value ([3]; all doses) was 55% and the “Clinical benefit (PR rate plus SD rate), n patients” value ([3]; all doses) was 45. The “Patients with renal cancer with PR” value ([3]; of nine patients with renal cancer) was “Four”, the “Decrease in the sum of the longest tumour diameters” value ([3]; one patient with melanoma (largest decrease)) was “approximately 85%” and the “Overall reduction in tumour size (CT)” value ([3]; one patient with melanoma, after 32 weeks' treatment) was 77%. For the same compound, the “Overall reduction in tumour size (CT)” value ([3]; one patient with renal cancer, after 24 weeks' treatment) was 51%, the “Median progression-free survival (95% CI)” value ([3]; patients with melanoma, n=14) was 217 days and the “Median progression-free survival (95% CI)” value ([3]; patients with renal cancer, all dose cohorts, n=9) was 477 days. The “Dose modifications required, % of patients” value ([4]; all doses) was 49%, the “Dose modifications required, n patients” value ([4]; all doses) was 40 and the “Dose reduction because of stomatitis, % of patients” value ([4]; all doses) was 2%. The “Haematological toxicities, % of patients” value ([4]; all grades, all doses) was 7%, the “Dose modifications required, % of patients” value ([4]; at the MTD of 25 mg) was 54% and the “Dose modifications required, n patients” value ([4]; at the MTD of 25 mg) was 13. For the same compound, the Tolerability ([4]; doses up to 25 mg per day, oral, daily continuous dosing) was “well tolerated”, the “Maximum tolerated dose (MTD)” value ([4]; oral, once-daily continuous schedule, 28-day cycles) was 25 mg and the “Abdominal pain (all grades), n patients” value [4, 7] was 7. For the same compound, the “Anorexia (all grades), % of patients” value [4, 7] was 21%, the “Anorexia (all grades), n patients” value [4, 7] was 5 and the “Constipation (all grades), n patients” value [4, 7] was 8. The “Diarrhoea (all grades), n patients” value [4, 7] was 12, the “Dry skin (all grades), % of patients” value [4, 7] was 46% and the “Dry skin (all grades), n patients” value [4, 7] was 11. The “Dysphonia (all grades), % of patients” value [4, 7] was 46%, the “Dysphonia (all grades), n patients” value [4, 7] was 11 and the “Fatigue (all grades), % of patients” value [4, 7] was 21%. The “Fatigue (all grades), n patients” value [4, 7] was 5, the “Headache (all grades), n patients” value [4, 7] was 7 and the “Hypertension (all grades), n patients” value [4, 7] was 15. The “Hypertension Grade 1, % of patients” value [4, 7] was 4%, the “Hypertension Grade 1, n patients” value [4, 7] was 1 and the “Hypertension Grade 2, % of patients” value [4, 7] was 46%. For the same compound, the “Hypertension Grade 2, n patients” value [4, 7] was 11, the “Hypertension Grade 3, % of patients” value [4, 7] was 13% and the “Lethargy (all grades), % of patients” value [4, 7] was 38%. For the same compound, the “Lethargy (all grades), n patients” value [4, 7] was 9, the “Nausea (all grades), n patients” value [4, 7] was 14 and the “Proteinuria (all grades), n patients” value [4, 7] was 7. The “Proteinuria Grade 1, % of patients” value [4, 7] was 0%, the “Proteinuria Grade 1, n patients” value [4, 7] was 0 and the “Proteinuria Grade 2, % of patients” value [4, 7] was 21%. For the same compound, the “Proteinuria Grade 2, n patients” value [4, 7] was 5, the “Proteinuria Grade 3, % of patients” value [4, 7] was 8% and the “Stomatitis (all grades), n patients” value [4, 7] was 15. For the same compound, the “Vomiting (all grades), n patients” value [4, 7] was 8, the “Abdominal pain (all grades), % of patients” value ([4]; treatment-related, 32 mg (n=7)) was 0% and the “Abdominal pain (all grades), n patients” value ([4]; treatment-related, 32 mg (n=7)) was 0. For the same compound, the “Anorexia (all grades), n patients” value ([4]; treatment-related, 32 mg (n=7)) was 2, the “Constipation (all grades), % of patients” value ([4]; treatment-related, 32 mg (n=7)) was 14% and the “Constipation (all grades), n patients” value ([4]; treatment-related, 32 mg (n=7)) was 1. For the same compound, the “Diarrhoea (all grades), n patients” value ([4]; treatment-related, 32 mg (n=7)) was 4, the “Dry skin (all grades), % of patients” value ([4]; treatment-related, 32 mg (n=7)) was 14% and the “Dry skin (all grades), n patients” value ([4]; treatment-related, 32 mg (n=7)) was 1. For the same compound, the “Dysphonia (all grades), n patients” value ([4]; treatment-related, 32 mg (n=7)) was 3, the “Fatigue (all grades), % of patients” value ([4]; treatment-related, 32 mg (n=7)) was 14% and the “Fatigue (all grades), n patients” value ([4]; treatment-related, 32 mg (n=7)) was 1. For the same compound, the “Headache (all grades), n patients” value ([4]; treatment-related, 32 mg (n=7)) was 2, the “Hypertension (all grades), n patients” value ([4]; treatment-related, 32 mg (n=7)) was 4 and the “Hypertension Grade 1, n patients” value ([4]; treatment-related, 32 mg (n=7)) was 2. The “Hypertension Grade 2, % of patients” value ([4]; treatment-related, 32 mg (n=7)) was 0%, the “Hypertension Grade 2, n patients” value ([4]; treatment-related, 32 mg (n=7)) was 0 and the “Hypertension Grade 3, n patients” value ([4]; treatment-related, 32 mg (n=7)) was 2. The “Lethargy (all grades), n patients” value ([4]; treatment-related, 32 mg (n=7)) was 2, the “Nausea (all grades), n patients” value ([4]; treatment-related, 32 mg (n=7)) was 3 and the “Proteinuria (all grades), n patients” value ([4]; treatment-related, 32 mg (n=7)) was 3. For the same compound, the “Proteinuria Grade 1, % of patients” value ([4]; treatment-related, 32 mg (n=7)) was 0%, the “Proteinuria Grade 1, n patients” value ([4]; treatment-related, 32 mg (n=7)) was 0 and the “Proteinuria Grade 2, % of patients” value ([4]; treatment-related, 32 mg (n=7)) was 14%. For the same compound, the “Proteinuria Grade 2, n patients” value ([4]; treatment-related, 32 mg (n=7)) was 1, the “Proteinuria Grade 3, n patients” value ([4]; treatment-related, 32 mg (n=7)) was 2 and the “Stomatitis (all grades), n patients” value ([4]; treatment-related, 32 mg (n=7)) was 4. For the same compound, the “Vomiting (all grades), % of patients” value ([4]; treatment-related, 32 mg (n=7)) was 14%, the “Vomiting (all grades), n patients” value ([4]; treatment-related, 32 mg (n=7)) was 1 and the “Abdominal pain (all grades), % of patients” value [4, 8] was 0%. The “Abdominal pain (all grades), n patients” value [4, 8] was 0, the “Anorexia (all grades), % of patients” value [4, 8] was 10% and the “Anorexia (all grades), n patients” value [4, 8] was 2. The “Constipation (all grades), % of patients” value [4, 8] was 10%.
